The subject of experiment [1] is Staphylococcus aureus. Description: Antibacterial activity against Staphylococcus aureus 29213 assessed as inhibition of bacterial growth incubated for 18 hrs by CLSI protocol based two fold serial dilution method. The experiment is classed as functional. An outline of the steps:
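S. aureus ATCC 29213 was grown in CAMHB and tested by CLSI-based broth microdilution. An overnight culture (37 °C, 250 rpm) was diluted tenfold, grown 2 h, and set to 5 × 10^6 CFU mL−1. Cells were added to two-fold serial compound dilutions (1% DMSO) and incubated 18 h at 37 °C. Read-out was A600, in duplicate. MIC was the lowest concentration with A600 < 0.1.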

For experiment [2], the system named is Bacillus subtilis. Description: Antibacterial activity against Bacillus subtilis 168 assessed as inhibition of bacterial growth incubated for 18 hrs by CLSI protocol based two-fold serial dilution assay. The experiment is classed as functional. An outline of the steps: (§1)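 B. subtilis 168 or E. coli ATCC 25922 was grown in MHB and tested by CLSI-based broth microdilution. An overnight culture (37 °C, 250 rpm) was diluted tenfold, grown 2 h, and set to 5 × 10^6 CFU mL−1 by A600. Cells were added to two-fold serial compound dilutions (1% DMSO) and incubated 18 h at 37 °C. Read-out was A600, in duplicate. MIC was the lowest concentration giving A600 < 0.1.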

For experiment [3], the system named is Bacillus subtilis. Description: Antibacterial activity against Bacillus subtilis 168 assessed as cell elongation at 0.5 ug/ml incubated for 4 hrs by phase-contrast microscopy. Format: functional. Conditions: dose 0.5 µg/ml. An outline of the steps: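 B. subtilis 168 overnight culture was diluted tenfold into fresh medium and grown 2 h. It was then adjusted to A600 = 0.01, given compound, and incubated 4 h at 37 °C; 1% (v/v) DMSO was the control. Cells were harvested, resuspended in LB, mounted on 1.2% agarose pads and imaged by phase contrast. Lengths of 100 cells per condition were measured to give length distributions and averages.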

A short description of experiment [4]: Ratio of MBC for bactericidal activity against methicillin-resistant Staphylococcus aureus BAA 41 to MIC for antibacterial activity against methicillin-resistant Staphylococcus aureus BAA 41. The experiment is classed as functional. An outline of the steps: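 MBC: culture at 5 × 10^5 CFU mL−1 incubated overnight at 37 °C with shaking and compound or 1% DMSO, then diluted ≥10-fold and plated on TSA for 24 h at 37 °C. MBC is the lowest concentration giving ≥99.9% reduction of the initial count. MBC is divided by the broth-dilution MIC (A600 < 0.1 after 18 h).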

A further experiment deals with Escherichia coli. The experiment is described as follows: Antibacterial activity against Escherichia coli 25922 assessed as inhibition of bacterial growth incubated for 18 hrs by CLSI protocol based two fold serial dilution method. Format: functional. Put shortly:
as §1

The subject of experiment [5] is Staphylococcus aureus. The experiment is described as follows: Antibacterial activity against methicillin-resistant Staphylococcus aureus BAA 44 assessed as inhibition of bacterial growth incubated for 18 hrs by CLSI protocol based two fold serial dilution method. Format: functional. An outline of the steps: (§2)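 CAMHB culture grown overnight at 37 °C with shaking at 250 rpm, diluted 10-fold, and grown 2 h. Inoculum set to 5 × 10^6 CFU mL−1 by A600. Compounds in DMSO were serially diluted two-fold, with 1% DMSO per well. Read at A600 after 18 h at 37 °C. MIC is the lowest concentration giving A600 < 0.1. Run in duplicate.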

In experiment [6] the test system is Staphylococcus aureus. The experiment is described as follows: Antibacterial activity against methicillin-resistant Staphylococcus aureus BAA 1720 assessed as inhibition of bacterial growth incubated for 18 hrs by CLSI protocol based two fold serial dilution method. The experiment is classed as functional. Put shortly: as §2
Experiment [7] has as its system Staphylococcus aureus. Description: Synergistic antibacterial activity against methicillin-resistant Staphylococcus aureus BAA 41 assessed as inhibition of bacterial growth incubated for 18 hrs in presence of methicillin by checkerboard assay. The experiment is classed as functional. Put shortly: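 Checkerboard: test compound serially diluted two-fold across the plate and methicillin serially diluted down it. Bacteria added at 5 × 10^5 CFU mL−1. Incubated at 37 °C for 16–24 h, then growth read at A600. Untreated-cell columns included. FICI calculated from the combination MICs.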

The test system of experiment [8] is Staphylococcus aureus. Description: Bactericidal activity against methicillin-resistant Staphylococcus aureus BAA 41 assessed as inhibition of bacterial growth at 1 ug/ml incubated for 24 hrs by time-kill assay. The experiment is classed as functional, organism-based. The note with it: dose 1.0 µg/ml. Put shortly:
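Time-kill: 3 mL culture at 5 × 10^5 CFU mL−1 exposed to compound at several concentrations or to 1% DMSO control at 37 °C with shaking at 250 rpm, over 24 h. 100 μL samples taken at intervals, diluted as needed, and spread on agar. Colonies counted after 24 h at 37 °C.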

Experiment [9] deals with Staphylococcus aureus. Description: Antibacterial activity against methicillin-resistant Staphylococcus aureus BAA 41 assessed as inhibition of bacterial growth incubated for 18 hrs by CLSI protocol based two fold serial dilution method. The experiment is classed as functional. Put shortly: as §2

Values after ≈ are worked out from the molar mass of the structure shown. Active and inactive are the calls of the source. The calls are words filed in the database; no cut-off is given here. A value given as a limit tells only on which side of the number the result lay.

In general, MIC refers to the lowest concentration that inhibits growth of the organism. For `NC(=O)c1c(F)ccc(OCc2nc3cc(Cl)cnc3s2)c1F`, the MIC was 0.5 µg/mL (≈ 1.41 µM) in the experiment with Staphylococcus aureus [1]; 0.5 µg/mL (≈ 1.41 µM) in the experiment on Bacillus subtilis [2]; over 128 µg/mL in the experiment on Escherichia coli; 1 µg/mL (≈ 2.81 µM) in the experiment with Staphylococcus aureus [5]; 1 µg/mL (≈ 2.81 µM) in the experiment on Staphylococcus aureus [6]; 0.5 µg/mL in the experiment with Staphylococcus aureus [7]. Moreover, the MIC in the experiment with Staphylococcus aureus [9] is 0.5 µg/mL (≈ 1.41 µM). For the same molecule, the Activity in the experiment on Bacillus subtilis [3] is reported as 33%. The Ratio in [4] is recorded as 2. Also, in the experiment on Staphylococcus aureus [8], the outcome was Active.

The values above are taken from ChEMBL document CHEMBL5104102, “Discovery of FtsZ inhibitors by virtual screening as antibacterial agents and study of the inhibition mechanism” (RSC Med Chem, 2022).
